Assays:
HGC-27 [1] = assay: Antiproliferative activity against human HGC-27 cells assessed as cell growth inhibition after 72 hrs by MTT assay; format: functional, cell-based; details: HGC-27, 72 h
Procedure, shortened: (§1)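 Log-phase cells were seeded at 5 × 10³ per well and attached 24 h. HT-29 and GES-1 were grown in DMEM-based medium, A549/HepG2/HGC-27 in RPMI-1640, HUVEC in ECM with ECGS; all media had 10% FBS. Cells were exposed to graded compound concentrations for 72 h at 37 °C. MTT (5 mg/mL stock) was added for 4 h, formazan dissolved in DMSO, and A490 read. IC50 was obtained by nonlinear sigmoidal regression; mean ± S.E. of three experiments.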

A549 = assay: Antiproliferative activity against human A549 cells assessed as cell growth inhibition after 72 hrs by MTT assay; format: functional, cell-based; details: A549, 72 h; procedure, shortened: as §1
GES1 = assay: Cytotoxicity against human GES-1 cells assessed as inhibition of cell growth incubated for 72 hrs by MTT assay; format: cell-based; details: GES1, 72 h; procedure, shortened: as §1
[2] = target: Vascular endothelial growth factor receptor 2 (Homo sapiens, UniProt P35968); assay: Inhibition of VEGFR2 (unknown origin) incubated for 10 mins followed by kinase substrate addition and measured after 30 mins by caliper mobility shift assay
Chain of Vascular endothelial growth factor receptor 2 (P35968 whole entry): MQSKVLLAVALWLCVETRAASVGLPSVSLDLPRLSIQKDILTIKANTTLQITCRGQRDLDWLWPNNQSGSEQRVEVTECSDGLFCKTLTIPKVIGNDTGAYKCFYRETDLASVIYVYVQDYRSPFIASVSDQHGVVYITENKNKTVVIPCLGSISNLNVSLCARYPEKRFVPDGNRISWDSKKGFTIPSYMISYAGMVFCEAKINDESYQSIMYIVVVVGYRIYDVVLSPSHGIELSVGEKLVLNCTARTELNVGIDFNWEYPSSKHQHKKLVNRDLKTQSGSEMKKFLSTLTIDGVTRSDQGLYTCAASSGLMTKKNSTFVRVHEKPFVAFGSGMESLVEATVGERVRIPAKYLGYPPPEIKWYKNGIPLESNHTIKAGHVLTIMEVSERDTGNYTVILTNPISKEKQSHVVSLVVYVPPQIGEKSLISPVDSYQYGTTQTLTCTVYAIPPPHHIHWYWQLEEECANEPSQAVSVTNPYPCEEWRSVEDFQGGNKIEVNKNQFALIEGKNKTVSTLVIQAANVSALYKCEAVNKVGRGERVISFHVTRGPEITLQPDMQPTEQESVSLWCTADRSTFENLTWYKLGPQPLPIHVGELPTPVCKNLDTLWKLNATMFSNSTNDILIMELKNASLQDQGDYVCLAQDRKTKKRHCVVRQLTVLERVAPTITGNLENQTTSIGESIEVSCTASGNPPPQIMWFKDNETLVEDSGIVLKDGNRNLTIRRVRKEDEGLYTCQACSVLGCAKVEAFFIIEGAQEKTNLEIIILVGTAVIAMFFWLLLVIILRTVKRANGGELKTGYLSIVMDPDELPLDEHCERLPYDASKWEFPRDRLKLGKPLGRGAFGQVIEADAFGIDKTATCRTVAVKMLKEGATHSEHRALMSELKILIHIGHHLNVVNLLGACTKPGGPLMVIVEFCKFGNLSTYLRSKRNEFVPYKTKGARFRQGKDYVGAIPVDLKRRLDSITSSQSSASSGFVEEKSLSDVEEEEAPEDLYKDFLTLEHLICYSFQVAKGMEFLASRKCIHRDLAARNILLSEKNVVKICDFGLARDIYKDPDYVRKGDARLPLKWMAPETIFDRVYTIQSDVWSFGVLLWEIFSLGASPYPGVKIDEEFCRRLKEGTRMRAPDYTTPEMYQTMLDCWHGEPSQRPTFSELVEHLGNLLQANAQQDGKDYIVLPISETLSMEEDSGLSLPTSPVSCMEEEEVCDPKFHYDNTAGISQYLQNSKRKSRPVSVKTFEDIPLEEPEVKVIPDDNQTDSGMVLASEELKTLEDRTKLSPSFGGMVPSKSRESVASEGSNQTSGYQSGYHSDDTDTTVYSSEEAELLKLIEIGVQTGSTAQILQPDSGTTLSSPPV

HepG2 = assay: Antiproliferative activity against human HepG2 cells assessed as cell growth inhibition after 72 hrs by MTT assay; format: functional, cell-based; details: HepG2, 72 h; procedure, shortened: as §1
HUVEC [3] = assay: Cytotoxicity against human HUVEC cells assessed as inhibition of cell growth incubated for 72 hrs by MTT assay; format: cell-based; procedure, shortened: as §1
HT-29 = assay: Antiproliferative activity against human HT-29 cells assessed as cell growth inhibition after 72 hrs by MTT assay; format: functional, cell-based; details: HT-29, 72 h; procedure, shortened: as §1
HGC-27 [4] = assay: Induction of apoptosis in human HGC-27 cells assessed as viable cells level at 5 uM incubated for 24 hrs by propidium iode and annexin V-FITC staining based flow cytometry (reference value: 96.0%); format: functional
HGC-27 [5] = assay: Induction of apoptosis in human HGC-27 cells assessed as late apoptotic cells level at 5 uM incubated for 24 hrs by propidium iode and annexin V-FITC staining based flow cytometry (reference value: 0.86%); format: functional
HGC-27 [6] = assay: Induction of apoptosis in human HGC-27 cells assessed as early apoptotic cells level at 5 uM incubated for 24 hrs by propidium iode and annexin V-FITC staining based flow cytometry (reference value: 1.48%); format: functional
HGC-27 [7] = assay: Induction of apoptosis in human HGC-27 cells assessed as necrotic cells level at 5 uM incubated for 24 hrs by propidium iode and annexin V-FITC staining based flow cytometry (reference value: 1.64%); format: functional
HUVEC [8] = assay: Antiangiogenic activity against HUVEC cells assessed as reduction in VEGF-induced tube formation tube formation incubated for 12 hrs by matrigel-based assay; format: functional, cell-based; details: Homo sapiens
Procedure, shortened: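 HUVECs at 4 × 10⁵ cells/mL seeded on Matrigel that had been polymerized 1 h at 37 °C. Cells were stimulated with 20 ng/mL VEGF and treated with compound (1, 2.5, 5 and 10 μM) or 0.1% DMSO vehicle for 12 h at 37 °C. Tubes were imaged by inverted microscopy. Tube length, surface area and branch points were quantified as pixel area.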

HGC-27 [9] = assay: Induction of apoptosis in human HGC-27 cells assessed as total apoptotic cells level at 5 uM incubated for 24 hrs by propidium iode and annexin V-FITC staining based flow cytometry; format: functional

| Structure (SMILES) | IC50 (A549) | IC50 [2] | IC50 (HepG2) | IC50 (HT-29) | IC50 (HGC-27 [1]) | IC50 (GES1) | IC50 (HUVEC [3]) | Activity (HGC-27 [4]) | Activity (HGC-27 [5]) | Activity (HGC-27 [6]) | Activity (HGC-27 [7]) | inhibition (HUVEC [8]) | Activity (HGC-27 [9]) |
| --- | --- | --- | --- | --- | --- | --- | --- | --- | --- | --- | --- | --- | --- |
| Cc1ccc(NC(=O)Cc2cccc(-c3ccc4c(NC(=O)C5CC5)n[nH]c4c3)c2)cc1C(F)(F)F | 20.9 µM |  | 25.5 µM | > 50 µM | 15.6 µM | 48.5 µM | > 50 µM |  |  |  |  |  |  |
| O=C(Cn1cc(-c2ccc3c(NC(=O)C4CC4)n[nH]c3c2)cn1)Nc1cc(C(F)(F)F)ccc1F | 8.82 µM | 0.012 µM | 5.61 µM | 5.06 µM | 3.73 µM | 25 µM | 5.26 µM |  |  |  |  |  |  |
| O=C(Cn1cc(-c2ccc3c(NC(=O)C4CC4)n[nH]c3c2)cn1)Nc1ccc(Cl)c(C(F)(F)F)c1 | 8.55 µM | 0.014 µM | 6.03 µM | 1.37 µM | 1.05 µM | 29.8 µM | 1.07 µM |  |  |  |  |  |  |
| Cc1ccc(NC(=O)Cn2cc(-c3ccc4c(NC(=O)C5CC5)n[nH]c4c3)nn2)cc1C(F)(F)F | > 50 µM |  | > 50 µM | > 50 µM | > 50 µM | > 100 µM | < 1 µM |  |  |  |  |  |  |
| CCNc1n[nH]c2cc(-c3cnn(CC(=O)Nc4ccc(C)c(C(F)(F)F)c4)c3)ccc12 | 8.48 µM | 0.038 µM | 15.1 µM | 8.32 µM | 1.19 µM | 1.9 µM | > 50 µM |  |  |  |  |  |  |
| Nc1n[nH]c2cc(-c3cnn(CC(=O)Nc4cccc(C(F)(F)F)c4)c3)ccc12 | 19.5 µM | 0.0074 µM | 11.5 µM | 3.97 µM | 10.2 µM | 22.3 µM | 7.25 µM |  |  |  |  |  |  |
| O=C(Cn1cc(-c2ccc3c(Nc4cccnc4)n[nH]c3c2)cn1)Nc1ccc(Cl)c(C(F)(F)F)c1 | 7.96 µM | 0.892 µM | 5.63 µM | 5.21 µM | 3.65 µM | 12.8 µM | 8.04 µM |  |  |  |  |  |  |
| Cn1cc(Nc2n[nH]c3cc(-c4cnn(CC(=O)Nc5ccc(Cl)c(C(F)(F)F)c5)c4)ccc23)cn1 | 12.1 µM | 0.22 µM | 10.4 µM | 9.17 µM | 12.5 µM | 13.3 µM | 4.03 µM |  |  |  |  |  |  |
| Nc1n[nH]c2cc(-c3cnn(CC(=O)Nc4cc(C(F)(F)F)ccc4F)c3)ccc12 | 20.5 µM | 0.022 µM | 13.3 µM | 7.83 µM | 15.5 µM | 7.64 µM | 23.9 µM |  |  |  |  |  |  |
| Cc1ccc(NC(=O)Cn2cc(-c3ccc4c(NCC5CC5)n[nH]c4c3)cn2)cc1C(F)(F)F | 9.88 µM | 0.06 µM | 22.3 µM | 11 µM | 1.22 µM | 12 µM | 17.9 µM |  |  |  |  |  |  |
| Nc1n[nH]c2cc(-c3cnn(CC(=O)Nc4ccc(Cl)c(C(F)(F)F)c4)c3)ccc12 | 12.5 µM | 0.012 µM | 7.71 µM | 3.57 µM | 7.68 µM | 12 µM | 6.84 µM |  |  |  |  |  |  |
| Cc1ccc(NC(=O)Cc2ccc(-c3ccc4c(NC(=O)C5CC5)n[nH]c4c3)cc2)cc1C(F)(F)F | 45.1 µM |  | > 50 µM | 44.7 µM | 33.7 µM | > 100 µM | > 100 µM |  |  |  |  |  |  |

Now those with a lower IC50 (A549), led by results:

| IC50 (A549) | IC50 [2] | IC50 (HepG2) | IC50 (HT-29) | Structure (SMILES) | IC50 (HGC-27 [1]) | IC50 (GES1) | IC50 (HUVEC [3]) | Activity (HGC-27 [4]) | Activity (HGC-27 [5]) | Activity (HGC-27 [6]) | Activity (HGC-27 [7]) | inhibition (HUVEC [8]) | Activity (HGC-27 [9]) |
| --- | --- | --- | --- | --- | --- | --- | --- | --- | --- | --- | --- | --- | --- |
| 7.17 µM | 0.143 µM | 6.54 µM | 3.69 µM | CS(=O)(=O)Cc1cccc(Nc2n[nH]c3cc(-c4cnn(CC(=O)Nc5ccc(Cl)c(C(F)(F)F)c5)c4)ccc23)c1 | 1.26 µM | 17.7 µM | 7.22 µM |  |  |  |  |  |  |
| 7.09 µM | 0.0027 µM | 4.18 µM | 1.54 µM | Cc1ccc(NC(=O)Cn2cc(-c3ccc4c(N)n[nH]c4c3)cn2)cc1C(F)(F)F | 4.98 µM | 6.96 µM | 5.24 µM |  |  |  |  |  |  |
| 5.34 µM | 0.0023 µM | 9.08 µM | 7.78 µM | Cc1ccc(NC(=O)Cn2cc(-c3ccc4c(NC(=O)c5cccnc5)n[nH]c4c3)cn2)cc1C(F)(F)F | 1.17 µM | 8.46 µM | 1.75 µM |  |  |  |  |  |  |
| 5.28 µM | 0.011 µM | 15.3 µM | 1.79 µM | Cc1ccc(NC(=O)Cn2cc(-c3ccc4c(NC(=O)C5CCN(C)CC5)n[nH]c4c3)cn2)cc1C(F)(F)F | 0.16 µM | 5.31 µM | 53.9 µM |  |  |  |  |  |  |
| 5.13 µM |  | 6.18 µM | 5.57 µM | CNC(=O)c1cc(Oc2ccc(NC(=O)Nc3ccc(Cl)c(C(F)(F)F)c3)cc2)ccn1 [SORAFENIB] | 5.22 µM | 9.59 µM | 8.33 µM | 50.6% | 18.5% | 6.91% | 24% | Dose-Dependent Effect | 25.41% |
| 4.72 µM | 0.249 µM | 4.32 µM | 6.11 µM | Cn1cc2ccc(Nc3n[nH]c4cc(-c5cnn(CC(=O)Nc6ccc(Cl)c(C(F)(F)F)c6)c5)ccc34)cc2n1 | 5.03 µM | 10 µM | 6.4 µM |  |  |  |  |  |  |
| 3.86 µM | 0.00073 µM | 2.61 µM | 4.92 µM | Cc1ccc(NC(=O)Cn2cc(-c3ccc4c(NC(=O)c5cnn(C)c5)n[nH]c4c3)cn2)cc1C(F)(F)F | 0.021 µM | 1.67 µM | 4.41 µM |  |  |  |  |  |  |
| 2.48 µM | 0.028 µM | 13.7 µM | 0.48 µM | Cc1ccc(NC(=O)Cn2cc(-c3ccc4c(NC(=O)C(C)C)n[nH]c4c3)cn2)cc1C(F)(F)F | 0.39 µM | > 100 µM | 2.43 µM |  |  |  |  |  |  |
| 2.16 µM | 0.0014 µM | 2.51 µM | 1.01 µM | Cc1ccc(NC(=O)Cn2cc(-c3ccc4c(NC(=O)C5CC5)n[nH]c4c3)cn2)cc1C(F)(F)F | 0.63 µM | 4.24 µM | 0.95 µM |  |  |  |  |  |  |
| 1.81 µM | 0.307 µM | 27.4 µM | 14.7 µM | Cc1ccc(NC(=O)Cn2nc(C)c(-c3ccc4c(NC(=O)C5CC5)n[nH]c4c3)c2C)cc1C(F)(F)F | 2.79 µM | 11.9 µM | 6.62 µM |  |  |  |  |  |  |
| 1.65 µM | 0.027 µM | 20.4 µM | 7.03 µM | Cc1ccc(NC(=O)Cn2cc(-c3ccc4c(NC(=O)C5CC5)n[nH]c4c3)c(C)n2)cc1C(F)(F)F | 0.65 µM | 3.09 µM | 4.92 µM |  |  |  |  |  |  |
| 1.58 µM | 0.015 µM | 8.34 µM | 0.19 µM | Cc1ccc(NC(=O)Cn2cc(-c3ccc4c(NC(=O)C5CCCC5)n[nH]c4c3)cn2)cc1C(F)(F)F | 0.5 µM | 0.75 µM | 1.49 µM |  |  |  |  |  |  |
| 1.37 µM | 0.407 µM | 3.83 µM | 3.27 µM | CNS(=O)(=O)c1cc(Nc2n[nH]c3cc(-c4cnn(CC(=O)Nc5ccc(Cl)c(C(F)(F)F)c5)c4)ccc23)ccc1C | 0.39 µM | 3.37 µM | 1.45 µM |  |  |  |  |  |  |
| 0.96 µM | 0.012 µM | 38.1 µM | 8.09 µM | Cc1ccc(NC(=O)Cc2ccc(-c3ccc4c(NC(=O)C5CC5)n[nH]c4c3)s2)cc1C(F)(F)F | 3.09 µM | 13.9 µM | 5.62 µM |  |  |  |  |  |  |

Source: ChEMBL document CHEMBL4819027, “Design, synthesis and biological evaluation of novel 2-(4-(1H-indazol-6-yl)-1H-pyrazol-1-yl)acetamide derivatives as potent VEGFR-2 inhibitors” (Eur J Med Chem, 2021)
